Test results from ChEMBL document CHEMBL1143074, “Symplocamide A, a potent cytotoxin and chymotrypsin inhibitor from the marine Cyanobacterium Symploca sp” (J Nat Prod, 2008).
Activity calls are given as the source filed them. The rule behind the calls is not given here.

Columns and labels:
[1] = Inhibition of trypsin
Outline: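 Trypsin (0.0023 mg/mL final, 2.75 BAEE U) was added to 0.45 mM BAEE in 64 mM NaH2PO4 pH 7.6 at 25 °C. Compound was premixed with substrate from a 1:2 EtOH dilution series (final 4.5 × 10-4 to 6.8 × 10^-6 M), against an EtOH blank. N-benzoyl-L-arginine formation was read at 253 nm for 5 min, and the 0.5–2 min interval was analyzed.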

[2] = Inhibition of trypsin at 10 uM
[3] = Inhibition of chymotrypsin at 10 uM
[4] = Inhibition of chymotrypsin
Outline: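 Spectrophotometric assay: 0.0025 mg/mL chymotrypsin (0.0086 U) with 0.53 mM BTEE in 38 mM Tris-HCl pH 7.8, 53 mM CaCl2, 0.5 mM HCl and 32% MeOH at 25 °C. Inhibitor (from MeOH dilutions, final 6.25 × 10-5 to 7.5 × 10^-9 M) was equilibrated with substrate before enzyme addition. Absorbance at 256 nm was followed for 5 min, and the 0.5–1.5 min interval was analyzed.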

NCI-H460 = assay: Cytotoxicity against human H460 cells; format: functional, cell-based
[5] = Cytotoxicity against mouse Neuro2a cells; format: functional, cell-based; details: N2a
Plasmodium falciparum = assay: Antiparasitic activity against chloroquine-resistant Plasmodium falciparum W2 in microfluorimetric assay; format: functional, organism-based
Trypanosoma cruzi = assay: Antiparasitic activity against Trypanosoma cruzi C4 clone; format: functional, organism-based
Leishmania donovani = assay: Antiparasitic activity against Leishmania donovani LD-1S/MHOM/SD/00-strain 1S; format: functional, organism-based

| SMILES | IC50 [1] | Activity [2] | Activity [3] | further results |
| --- | --- | --- | --- | --- |
| CC(C)C[C@@H](NC(=O)[C@H](O)COS(=O)(=O)O)C(=O)N[C@@H]1C(=O)N[C@@H](CCCNC(=N)N)C(=O)N[C@H]2CC[C@@H](O)N(C2=O)[C@@H](CC(C)C)C(=O)N(C)[C@@H](Cc2ccc(O)cc2)C(=O)N[C@@H](C(C)C)C(=O)O[C@@H]1C | 9.6 nM | – | – | – |
| CC(C)[C@H](NC(=O)[C@@H](C)NC(=O)[C@H](CCCc1ccc(O)cc1)NC(=O)[C@H](O)CO)C(=O)N[C@@H]1C(=O)N[C@@H](CCc2ccc(O)cc2)C(=O)N[C@H]2CC[C@@H](O)N(C2=O)[C@@H]([C@@H](C)O)C(=O)N(C)[C@@H](Cc2ccc(O)c(Br)c2)C(=O)N[C@@H](C(C)C)C(=O)O[C@@H]1C | – | inactive | inactive | – |
| CCC(=O)N[C@@H](CCC(N)=O)C(=O)N1CC(C)[C@@H]2OC(=O)[C@H]([C@@H](C)CC)NC(=O)[C@H](Cc3ccc(O)cc3)N(C)C(=O)[C@H]([C@@H](C)CC)N3C(=O)[C@H](CC[C@H]3O)NC(=O)[C@H](CC(C)C)NC(=O)[C@H]21 (stereo partly drawn) | – | inactive | inactive | – |
| CCCC(=O)N[C@@H](CC(C)C)C(=O)N[C@@H](CCC(=O)O)C(=O)N[C@@H]1C(=O)N[C@@H](Cc2ccc(O)cc2)C(=O)N[C@H]2CC[C@@H](O)N(C2=O)[C@@H](C(C)C)C(=O)N(C)[C@@H](Cc2ccccc2)C(=O)N[C@@H]([C@@H](C)CC)C(=O)O[C@@H]1C | – | inactive | inactive | – |
| CCCC(=O)N[C@@H](Cc1ccccc1)C(=O)N[C@@H](CCC(=O)O)C(=O)N[C@@H]1C(=O)N[C@@H](CCC(=O)O)C(=O)N[C@H]2CC[C@@H](O)N(C2=O)[C@@H](C(C)C)C(=O)N(C)[C@@H](Cc2ccccc2)C(=O)N[C@@H]([C@@H](C)CC)C(=O)O[C@@H]1C | – | inactive | inactive | – |
| CC[C@H](C)[C@@H]1NC(=O)[C@H](Cc2ccc(OC)cc2)N(C)C(=O)[C@H]([C@@H](C)O)N2C(=O)[C@H](CC[C@H]2O)NC(=O)[C@H](CC(C)C)NC(=O)[C@@H](NC(=O)[C@H](CCC(N)=O)NC(=O)[C@@H]2CCC(=O)N2)[C@@H](C)OC1=O | – | inactive | inactive | – |
| CC[C@H](C)[C@@H]1NC(=O)[C@H](Cc2ccc(O)cc2)N(C)C(=O)[C@H]([C@@H](C)CC)N2C(=O)C(CCC2O)NC(=O)[C@H](CC(C)C)NC(=O)[C@@H]2C(OC1=O)C(C)CN2C(=O)[C@H](CCC(N)=O)NC(C)=O (stereo in doubt; form 2) | – | inactive | inactive | – |
| CC[C@H](C)[C@@H]1NC(=O)[C@H](Cc2ccccc2)N(C)C(=O)[C@H]([C@@H](C)CC)N2C(=O)[C@H](CC[C@H]2O)NC(=O)[C@H](CCCNC(=N)N)NC(=O)[C@@H](NC(=O)[C@H](O)COS(=O)(=O)O)[C@@H](C)OC1=O [CYANOPEPTOLIN S] | 240 nM | – | – | – |
| CC(C)[C@@H]1NC(=O)[C@H](Cc2ccc(O)cc2)N(C)C(=O)[C@H](Cc2ccccc2)N2C(=O)[C@H](CC[C@H]2O)NC(=O)[C@H](CCCNC(=N)N)NC(=O)[C@@H](NC(=O)[C@@H](O)COS(=O)(=O)O)[C@@H](C)OC1=O [MICROPEPTIN 90] | 2080 nM | – | inactive | – |
| CCCCCCCC(=O)N[C@@H](CCC(=O)O)C(=O)N[C@@H]1C(=O)N[C@@H](CCCCN)C(=O)N[C@H]2CC[C@@H](O)N(C2=O)[C@@H](CC(C)C)C(=O)N(C)[C@@H](Cc2ccc(O)cc2)C(=O)N[C@@H](C(C)C)C(=O)O[C@@H]1C [MICROPEPTIN A] | 70 nM | – | inactive | – |
| CCCCCC(=O)N[C@@H](CCC(=O)O)C(=O)N[C@@H]1C(=O)N[C@@H](CCCNC(=N)N)C(=O)N[C@H]2CC[C@@H](O)N(C2=O)[C@@H](CC(C)C)C(=O)N(C)[C@@H](Cc2ccc(O)cc2)C(=O)N[C@@H](C(C)C)C(=O)O[C@@H]1C [MICROPEPTIN B] | 260 nM | – | inactive | – |
| CC[C@H](C)[C@@H]1NC(=O)[C@H](Cc2ccc(O)cc2)N(C)C(=O)[C@H](Cc2ccccc2)N2C(=O)[C@H](CC[C@H]2O)NC(=O)[C@H](CCCNC(=N)N)NC(=O)[C@@H](NC(=O)[C@H](CC(=O)O)NC(C)=O)[C@@H](C)OC1=O [MICROPEPTIN E1964] | 4360 nM | – | inactive | – |
| CCCC(=O)N[C@@H](CC(=O)O)C(=O)N[C@@H]1C(=O)N[C@@H](CCCNC(=N)N)C(=O)N[C@H]2CC[C@@H](O)N(C2=O)[C@@H](Cc2ccccc2)C(=O)N(C)[C@@H](Cc2ccc(O)cc2)C(=O)N[C@@H]([C@@H](C)CC)C(=O)O[C@@H]1C [MICROPEPTIN EI992] | 3830 nM | – | inactive | – |
| CCCCCC(=O)N[C@@H](CC(=O)O)C(=O)N[C@@H]1C(=O)N[C@@H](CCCCN)C(=O)N[C@H]2CC[C@@H](O)N(C2=O)[C@@H]([C@@H](C)CC)C(=O)N(C)[C@@H](Cc2ccc(O)cc2)C(=O)N[C@@H](C(C)C)C(=O)O[C@@H]1C [MICROPEPTIN SD944] | 8470 nM | – | inactive | – |
| CCCCCC(=O)N[C@@H](CC(=O)O)C(=O)N[C@@H]1C(=O)N[C@@H](CCCNC(=N)N)C(=O)N[C@H]2CC[C@@H](O)N(C2=O)[C@@H]([C@@H](C)CC)C(=O)N(C)[C@@H](CC(=O)c2ccccc2N)C(=O)N[C@@H](C(C)C)C(=O)O[C@@H]1C [MICROPEPTIN SD999] | 4000 nM | – | inactive | – |
| CCCCCC(=O)N[C@@H](CC(=O)O)C(=O)N[C@@H]1C(=O)N[C@@H](CCCNC(=N)N)C(=O)N[C@H]2CC[C@@H](O)N(C2=O)[C@@H]([C@@H](C)CC)C(=O)N(C)[C@@H](Cc2c[nH]c3ccccc23)C(=O)N[C@@H](C(C)C)C(=O)O[C@@H]1C [MICROPEPTIN SF995] | 200 nM | – | inactive | – |
| CCCCCC(=O)N[C@@H](CCC(=O)O)C(=O)N[C@@H]1C(=O)N[C@@H](CCCCN)C(=O)N[C@H]2CC[C@@H](O)N(C2=O)[C@@H](Cc2ccccc2)C(=O)N(C)[C@@H](Cc2c[nH]c3ccccc23)C(=O)N[C@@H](C(C)C)C(=O)O[C@@H]1C [MICROPEPTIN T2] | 100 nM | – | inactive | – |
| CC[C@H](C)[C@@H]1NC(=O)[C@H](Cc2ccc(O)cc2)N(C)C(=O)[C@H](CC(C)C)N2C(=O)[C@H](CC[C@H]2OC)NC(=O)[C@H](CC(C)C)NC(=O)[C@@H]2[C@@H](OC1=O)C(C)CN2C(=O)[C@H](CCC(N)=O)NC(C)=O (stereo partly drawn) [NOSTOPEPTIN F] | – | inactive | – | IC50 [4]: 3800 nM |
| CC[C@H](C)[C@@H]1NC(=O)[C@H](Cc2ccc(OC)cc2)N(C)C(=O)[C@H](CC(C)C)N2C(=O)[C@H](CC[C@H]2O)NC(=O)[C@H](CC(C)C)NC(=O)[C@@H]2[C@@H](OC1=O)C(C)CN2C(=O)[C@H](CCC(N)=O)NC(C)=O (stereo partly drawn) [NOSTOPEPTIN I] | – | inactive | – | IC50 [4]: 3500 nM |
| CC[C@H](C)[C@@H]1NC(=O)[C@H](Cc2ccc(OC)cc2)N(C)C(=O)[C@H](CC(C)C)N2C(=O)[C@H](CC[C@H]2OC)NC(=O)[C@H](CC(C)C)NC(=O)[C@@H]2[C@@H](OC1=O)C(C)CN2C(=O)[C@H](CCC(N)=O)NC(C)=O (stereo partly drawn) [NOSTOPEPTIN J] | – | inactive | – | IC50 [4]: 3200 nM |
| CC[C@@H](C)[C@@H]1NC(=O)[C@H](Cc2ccc(OC)cc2)N(C)C(=O)[C@H]([C@@H](C)CC)N2C(=O)[C@H](CC[C@H]2O)NC(=O)[C@H](CCc2ccc(O)cc2)NC(=O)[C@@H](NC(=O)[C@H](CCc2ccc(O)cc2)NC(=O)[C@@H](COS(=O)(=O)O)OC)[C@@H](C)OC1=O [OSCILLAPEPTIN A] | – | inactive | – | IC50 [4]: 1890 nM |
| CC[C@@H](C)[C@@H]1NC(=O)[C@H](Cc2ccccc2)N(C)C(=O)[C@H]([C@@H](C)CC)N2C(=O)[C@H](CC[C@H]2O)NC(=O)[C@H](CCCCN)NC(=O)[C@@H](NC(=O)[C@@H](CCc2ccccc2)NC(=O)[C@@H](COS(=O)(=O)O)OC)[C@@H](C)OC1=O [OSCILLAPEPTIN F] | 180 nM | – | inactive | – |
| CC[C@H](C)[C@@H]1NC(=O)[C@H](Cc2ccc(OC)cc2)N(C)C(=O)[C@H]([C@@H](C)O)N2C(=O)[C@H](CC[C@H]2O)NC(=O)[C@H](CC(C)C)NC(=O)[C@@H](NC(=O)[C@H](CCC(N)=O)NC(=O)[C@@H](NC(=O)[C@@H](O)CO)C(C)C)[C@@H](C)OC1=O [PLANKTOPEPTIN BL1061] | – | inactive | – | IC50 [4]: 2100 nM |
| CC[C@H](C)[C@@H]1NC(=O)[C@H](Cc2ccc(OC)cc2)N(C)C(=O)[C@H]([C@@H](C)O)N2C(=O)[C@H](CC[C@H]2O)NC(=O)[C@H](CC(C)C)NC(=O)[C@@H](NC(=O)[C@H](CCC(N)=O)NC(=O)[C@H](CCc2ccc(O)cc2)NC(=O)[C@@H](O)CO)[C@@H](C)OC1=O [PLANKTOPEPTIN BL1125] | – | inactive | – | IC50 [4]: 800 nM |
| CCCC(=O)N[C@@H](CCC(N)=O)C(=O)N[C@@H]1C(=O)N[C@@H](CCCNC(N)=O)C(=O)N[C@H]2CC[C@@H](O)N(C2=O)[C@@H]([C@@H](C)CC)C(=O)N(C)[C@@H](Cc2ccc(OC)c(Br)c2)C(=O)N[C@@H](C(C)C)C(=O)O[C@@H]1C [SYMPLOCAMIDE A] | 80200 nM | – | – | IC50 [4]: 380 nM; IC50 (NCI-H460): 40 nM; IC50 [5]: 29 nM; IC50 (Plasmodium falciparum): 950 nM; IC50 (Trypanosoma cruzi): > 9500 nM; IC50 (Leishmania donovani): > 9500 nM |
